Experimental data: ChEMBL document CHEMBL5038583, “Highly Potent and Selective Butyrylcholinesterase Inhibitors for Cognitive Improvement and Neuroprotection” (J Med Chem, 2021)
pIC50: −log10 of the molar value. The source made the active and inactive calls. The rule behind the calls is not given here.

What was measured:
SH-SY5Y [1] = test: Neuroprotective activity against glutamate-induced cytotoxicity in human SH-SY5Y cells at 10 uM pretreated for 2 hrs followed by glutamate stimulation and measured after 24 hrs by MTT assay; assay type: functional, cell-based; conditions: time 26.0 hrs
How it was run: (§1)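 SH-SY5Y cells seeded at 5000 per well and grown 24 h. Pretreated 2 h with compound (2.5 or 10 μM, diluted in DMEM from 10⁻¹ M DMSO stock), then H₂O₂ 200 μM, glutamate 20 mM or aggregated Aβ1-42 15 μM for 24 h. MTT added for 4 h, formazan dissolved in DMSO, absorbance read at 492 nm. Viability relative to untreated control; mean ± SEM, n = 3.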

[2] = Ratio of Cmax in brain to plasma of ICR mouse at 10 mg/kg, po measured upto 240 mins; assay type: ADME, organism-based
How it was run: (§2)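 ICR mice given 10 mg/kg orally in 5% DMSO/40% PEG400/55% saline (1 mg/mL). Blood (retro-orbital) and brain collected at 30, 60, 120 and 240 min. Brain homogenized in 2 volumes PBS, extracted with ethyl acetate, dried and reconstituted in mobile phase. Plasma processed as in the rat study; LC/MS/MS. Brain/plasma ratios from exposures, AUC(B) vs AUC(P).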

[3] = Ratio of AUC in brain to plasma of ICR mouse at 10 mg/kg, po measured upto 240 mins; assay type: ADME, organism-based; conditions: read-out: Ratio AUC; how it was run: as §2
[4] = Hepatotoxicity in ICR mouse assessed as change in aspartate aminotransferase activity at 1 g/kg, ig administered daily for 14 days measured upto 36 hrs post-administration; assay type: toxicity; conditions: in vivo, po, 1000 mg/kg, 336 h, time 14 day
How it was run: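 Heparinized serum from ICR mice taken at 8, 22 and 36 h after oral compound or saline control; AST and ALT activities measured.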

SH-SY5Y [5] = test: Neuroprotective activity against H2O2-induced cytotoxicity in human SH-SY5Y cells pretreated for 2 hrs followed by H2O2 stimulation and measured after 24 hrs by MTT assay; assay type: functional, cell-based; conditions: dose 2.5-10 µM, time 26.0 hrs; how it was run: as §1
Cholinesterase = Cholinesterase (Homo sapiens, UniProt P06276); test: Inhibition of human serum BChE using butyrylthiocholine iodide as substrate preincubated for 20 mins followed by substrate addition and measured after 2 mins by DTNB-reagent based Ellman's method
How it was run: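 hBChE at 0.015 units/mL with DTNB in phosphate buffer pH 8.0, preincubated 20 min at room temperature with at least six concentrations (10⁻⁴−10⁻⁹). Butyrylthiocholine iodide (0.075 M solution) added; A412 read after 2 min at 25 °C. IC50 from % activity vs log concentration; triplicates in at least three runs.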

SH-SY5Y [6] = test: Cytotoxicity against human SH-SY5Y cells assessed as survival rate at 100 uM incubated for 24 hrs by MTT assay; assay type: functional
How it was run: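 Cells seeded at 1 × 10⁴/well in DMEM with 10% FBS and left overnight, then given compound (DMSO stock diluted in DMEM) for 24 h at 37 °C. MTT added for 4 h, formazan dissolved in DMSO, absorbance read at 492 nm. Viability taken as OD treated/OD DMEM × 100%; IC50 from three independent experiments, mean SD.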

[7] = Acute toxicity in ICR mouse assessed as animal death at […]; conditions: in vivo, po, 1000 mg/kg, 336 h
[8] = Acute toxicity in ICR mouse assessed as abnormal behaviour at 1 g/kg, ig administered […]; conditions: in vivo, po, 1000 mg/kg
How it was run: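 Single dose of 1 g/kg given intragastrically on day 1 to overnight-fasted mice (15−18 g), suspended in 5% DMSO, 40% PEG 400, 55% saline. Male and female groups (n = 9), with vehicle controls. Death, daily behaviour and body mass followed over the next 2 weeks.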

[9] = Tmax in overnight fasted Sprague-Dawley rat at 10 mg/kg, iv measured upto 1440 mins by LC/MS/MS analysis; assay type: ADME, organism-based; conditions: in vivo
How it was run: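 Male SD rats (180−220 g), n = 8 per route, fasted overnight with water available. Single 10 mg/kg dose p.o. or i.v. in DMSO/PEG400/saline (10:80:10). Retro-orbital blood taken into heparinized tubes at 1–1440 min. Plasma precipitated with methanol containing theophylline internal standard, then LC/MS/MS against a blank-plasma standard curve. Parameters from noncompartmental extravascular analysis; mean ± SD.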

[10] = Cmax in ICR mouse plasma at 10 mg/kg, po measured upto 240 mins; assay type: ADME, organism-based; parameters: route oral, dose 10 mg/kg, time <=240; how it was run: as §2
[11] = Cmax in ICR mouse brain at 10 mg/kg, po measured upto 240 mins; assay type: ADME, organism-based; parameters: route oral, dose 10 mg/kg, time <=240; how it was run: as §2
SH-SY5Y [12] = test: Neuroprotective activity against amyloid beta (1 to 42)-induced cytotoxicity in human SH-SY5Y cells at 2.5 uM pretreated for 2 hrs followed by amyloid beta (1 to 42) stimulation and measured after 24 hrs by MTT assay; assay type: functional, cell-based; conditions: time 26.0 hrs; how it was run: as §1
[13] = Ratio of drug concentration in brain to plasma of ICR mouse at 10 mg/kg, po measured after 0.5 hrs; assay type: ADME, organism-based; how it was run: as §2
[14] = Ratio of drug concentration in brain to plasma of ICR mouse at 10 mg/kg, po measured after 1 hrs; assay type: ADME, organism-based; how it was run: as §2
[15] = Ratio of drug concentration in brain to plasma of ICR mouse at 10 mg/kg, po measured after 2 hrs; assay type: ADME, organism-based; how it was run: as §2
Mus musculus [16] = test: Antialzheimer activity in scopolamine-induced ICR mouse model of cognitive impairment assessed as reduction in escape latency at 30 mg/kg, ig administered for 10 consecutive days by Morris water maze test; assay type: functional, organism-based
How it was run: (§3)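 Male ICR mice (8−10 weeks, 18−20 g), n = 8 per group. Compound at 15 or 30 mg/kg intragastric in DMSO/saline (10:90), given 30 min before scopolamine 3 mg/kg i.p., for 10 consecutive days; tacrine 15 mg/kg as reference. Morris water maze: 5 days of training, probe trial on day 6 with platform removed. Escape latency and trajectory recorded; mean ± SD.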

Mus musculus [17] = test: Anti-alzheimer activity in scopolamine-induced ICR mouse model of cognitive impairment assessed as simplification of trajectories at 30 mg/kg, ig administered for 10 consecutive days by Morris water maze test; assay type: functional, organism-based; how it was run: as §3
Mus musculus [18] = test: Anti-alzheimer activity in amyloid beta(1 to 42)-induced ICR mouse model of cognitive impairment assessed as enhanced alternation performance by measuring total number of arm entries at 15 mg/kg, ig administered at days 2 to 14 and measured on day 15 by Y-maze test; assay type: functional
How it was run: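 Oligomerized Aβ1-42 (10 μg per mouse, icv) given on day 1; saline icv for sham. Dosing 15 mg/kg ig on days 2−14 (donepezil as positive control), n = 8. Spontaneous alternation read on day 15 in a three-arm grey PVC Y maze, arms at 120°. Mean SD.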

Plasma = test: Increase in ghrelin levels in ICR mouse plasma assessed as inhibition of BChE; assay type: functional, cell-free
[19] = Metabolic stability in human liver microsomes assessed as intrinsic clearance at 1 uM measured upto 45 mins in presence of NADPH by LC/MS/MS analysis; assay type: ADME, Microsome; conditions: read-out: CLH
How it was run: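 Human liver microsomes 0.5 mg/mL, compound 1 μM final, NADPH 2 mM, at 37 °C. Reactions stopped at 0, 5, 15, 30 and 45 min with acetonitrile containing imipramine internal standard. LC/MS/MS quantitation relative to 0 min; initial rates used for t1/2 and intrinsic clearance; ketanserin as assay control. Mean of two independent experiments.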

Cholinesterase, sequence (P06276 whole entry): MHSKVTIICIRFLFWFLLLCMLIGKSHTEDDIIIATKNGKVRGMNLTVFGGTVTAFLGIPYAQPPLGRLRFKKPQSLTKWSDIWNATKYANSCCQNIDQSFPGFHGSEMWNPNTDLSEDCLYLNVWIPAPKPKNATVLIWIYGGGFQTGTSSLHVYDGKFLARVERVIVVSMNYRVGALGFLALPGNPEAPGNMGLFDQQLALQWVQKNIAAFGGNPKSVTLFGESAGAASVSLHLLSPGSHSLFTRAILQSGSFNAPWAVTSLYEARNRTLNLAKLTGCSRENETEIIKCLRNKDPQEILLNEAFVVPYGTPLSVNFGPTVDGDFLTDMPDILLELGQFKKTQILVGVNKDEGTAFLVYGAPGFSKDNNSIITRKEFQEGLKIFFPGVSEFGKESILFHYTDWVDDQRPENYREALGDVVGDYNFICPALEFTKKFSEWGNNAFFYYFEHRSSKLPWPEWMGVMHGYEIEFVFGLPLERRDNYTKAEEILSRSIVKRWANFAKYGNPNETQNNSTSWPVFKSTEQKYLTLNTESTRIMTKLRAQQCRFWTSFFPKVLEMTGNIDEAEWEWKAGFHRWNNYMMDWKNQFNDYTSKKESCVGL

## Nc1nonc1-c1nc2ccccc2n1CC(=O)Nc1cnc2ccccc2c1
SH-SY5Y [1]
  Activity: Active
[2]
  Kp at 4 h: 0.24
[3]
  Kp at 4 h: 0.36
[4]
  Activity: Non-Toxic
SH-SY5Y [5]
  Activity: Dose-Dependent Effect
Cholinesterase
  pIC50: 7.80
SH-SY5Y [6]
  Activity: 62.19%
[7]
  Activity: Non-Toxic
[8]
  Activity: Non-Toxic
[9]
  Tmax: 1.02 min
[10]
  Cmax: 49.9 ng/mL
[11]
  Cmax: 12.1 ng/mL
SH-SY5Y [12]
  Activity: Active
[13]
  Kp at 0.5 h: 1.54
[14]
  Kp at 1 h: 5.05
[15]
  Kp at 2 h: 2.43
Mus musculus [16]
  Activity: Active
Mus musculus [17]
  Activity: Active
Mus musculus [18]
  Activity: Active
Plasma
  Activity: Active
[19]
  CLint scaled at 1 µM: 10.9 mL/min/kg
